# From article PMC8159369 (Chemical Science, 2020)
# Target: HRP-labeled WGA
# Experiment: Enzyme-linked lectin assay
# Parameters: species or system Triticum vulgaris
# Conditions: inhibition of binding of HRP-labeled WGA to covalently immobilized GlcNAc
# Summary of the method: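 ELLA in which the test compound competes with a surface-coated reference ligand for lectin binding. Dose–response curves were recorded over a concentration series. IC50 is the concentration giving 50% inhibition of lectin binding.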
compound,measurement,value
"CC(=O)N[C@@H]1[C@@H](O)[C@H](O)[C@@H](CO)O[C@H]1O [GlcNAc, N-acetylglucosamine]",IC50,15 mM
